HTR2A ag = activates the mouse 5-HT2A serotonin receptor. AID 624169. CHO-K1 mHTR2A beta-arrestin complementation, luminescence; percent of 30 µM serotonin response. activation, % at 7.6 µM. 0.66% of 360,000 active;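 active means activation above a run cutoff, the mean activation of all tested compounds plus 3 SD, cut at about 14% in these data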
AHR activator = activators of human aryl hydrocarbon receptor | AHR-responsive luciferase reporter cells, luminescence | 2.5% of 320,000 active | P35869 | activation, % at 5 µM; in the data active means activation above about 47%
FXN GAA850 act = increases GAA850 frataxin promoter reporter activity; HEK293 lucGAA850 FXN promoter luciferase reporter, 24 h; percent of 10 µM SAHA response; activation, % at 6 µM; 0.56% of 360,000 active;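 active means activation above the average of all compounds screened plus 3 SD, cutoff fixed separately per campaign, cut at about 7.5% in these data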
MC4R antagonist = blocks human MC4R cAMP signaling; 0.48% of 360,000 active; AID 540295; MC4R-expressing cells, MTII-stimulated cAMP, LANCE TR-FRET; inhibition, % at 6.5 µM;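 active means inhibition above its plate's cutoff, the mean of tested wells on that plate plus 3 SD, cut at about 29% in these data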
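Assay system: U2OS cells stably expressing human melanocortin 4 receptor (MC4R) / Dosing: 6.5 µM / Timing: compound 30 min, challenge 1 h, detection 1 h / Measured by: Eu-cAMP/anti-cAMP TR-FRET, emission 671 nm / Replicates: singlicate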
MC4R ag barr = agonists of human melanocortin 4 receptor (MC4R) beta-arrestin; U2OS MC4R beta-arrestin complementation, luminescence; percent of melanotan II response, DMSO zero; AID 540308; activation, % at 8.9 µM; P32245; 0.98% of 360,000 active;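 active means activation above a per-plate cutoff, the mean activation of sample wells on that plate plus 3 SD, cut at about 8% in these data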
MOR ag counter = counter-screen for mouse HTR2A agonists: human mu opioid receptor agonists; shares compounds with HTR2A ag; U2OS OPRM1 beta-arrestin PathHunter, luminescence; DMSO 0%, DAMGO 9.3 µM 100%; activation, % at 9.3 µM; 5.3% of 2,300 active;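 active means mean activation above the mean of DMSO-only wells plus 3 SD, cut at about 0.5% in these data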
Target sequence (P35372 whole entry, looked up): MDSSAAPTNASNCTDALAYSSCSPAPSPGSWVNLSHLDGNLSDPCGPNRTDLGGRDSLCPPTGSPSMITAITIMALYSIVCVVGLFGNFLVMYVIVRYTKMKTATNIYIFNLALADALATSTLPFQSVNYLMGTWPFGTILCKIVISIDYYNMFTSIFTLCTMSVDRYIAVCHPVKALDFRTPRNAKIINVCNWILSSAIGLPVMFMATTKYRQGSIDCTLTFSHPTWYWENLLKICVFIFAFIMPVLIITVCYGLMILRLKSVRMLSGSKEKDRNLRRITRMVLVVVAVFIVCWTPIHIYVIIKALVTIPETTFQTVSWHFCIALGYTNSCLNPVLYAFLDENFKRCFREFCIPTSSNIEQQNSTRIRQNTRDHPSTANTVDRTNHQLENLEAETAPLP
m5-HT2A ag conf = mouse HTR2A agonism confirmed. shares compounds with HTR2A ag. CHO-K1 PathHunter beta-arrestin recruitment, luminescence; DMSO 0%, 30 µM serotonin 100%. activation, % at 7.6 µM. 19% of 2,300 active. AID 624381;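 active means mean activation across triplicates above the hit threshold derived in the original primary screen, cut at about 15% in these data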
A number is an active result; 0 = inactive; - = no result given. Compounds with a hit are over-represented: about 4.7% of the library has one in this group of screens.

SMILES	HTR2A ag	AHR activator	FXN GAA850 act	MC4R antagonist	MC4R ag barr	MOR ag counter	m5-HT2A ag conf
O=[N+]([O-])c1ccc(CN2CCN(c3ncccn3)CC2)cc1	0	0	0	0	0	-	-
O=C(NCc1ccc(F)cc1)C(=O)NCC1OCCN1C(=O)c1ccc(Cl)cc1 (stereo not drawn)	23.9	0	0	0	0	0	0
CCCn1c(=S)[nH]c2cc(C(=O)NCc3ccccc3OC)ccc2c1=O	0	-	0	0	0	-	-
CN(C)CCCC(=O)c1ccc2c(c1)OCO2	0	0	0	0	0	-	-
COc1ccc(C2NCCc3c2[nH]c2ccccc32)cc1CN1CCc2cc(OC)c(OC)cc2C1C (stereo not drawn)	0	-	0	0	0	-	-
COc1ccc2cc(/C=C/C(=O)N3CCN(CC(=O)N4CCCCCC4)CC3)ccc2c1	0	0	0	0	0	-	-
Cc1cccc(-n2ncc3c2CCCC3NC(=O)CCN2CCCO2)c1C (stereo not drawn)	15.9	0	0	0	0	0	0
O=C(Nc1ccc(C(=O)NCCCN2CCN(c3ccccc3)CC2)cc1)C1=CSCCO1	0	0	0	0	0	-	-
CC(C)c1ccc(NC(=O)c2cc(Br)ccc2Br)cc1	0	0	0	0	0	-	-
CC(/C=N/n1c(-c2ccncc2)n[nH]c1=S)=C\c1ccco1	20	0	0	0	0	0	0
Cc1nc2cc(-c3ccc(Br)cc3)[nH]n2c(=O)c1Cl	17.6	-	0	0	0	0	0
O=C(N/N=C/c1ccc(C(F)(F)F)cc1)c1ccncc1	0	0	0	0	0	-	-
CC(C)NC(=O)N(C)C[C@H]1Oc2ccc(NS(=O)(=O)c3ccc(F)cc3)cc2C(=O)N([C@H](C)CO)C[C@@H]1C	0	0	0	0	0	-	-
C[C@H](CO)N1C[C@H](C)[C@@H](CN(C)S(=O)(=O)c2ccc(F)cc2)Oc2ccc(NS(=O)(=O)c3ccc(F)cc3)cc2C1=O	0	0	0	0	0	-	-
CCOc1cc(N2CCOCC2)c(OCC)cc1NC(=O)c1ccc(S(=O)(=O)N2CC(C)OC(C)C2)cc1 (stereo not drawn)	0	-	0	0	0	-	-
CC(C)(C)C(=O)NCc1ccc(C(=O)CSc2nnc(-c3ccncc3)n2C2CC2)s1	16.0	-	0	0	0	0	0
O=C(CN1C(=O)/C(=C/c2ccc(Cl)cc2)SC1=S)NC1C=CS(=O)(=O)C1 (stereo not drawn)	15.3	0	0	0	0	0	0
CCC(=O)N1CCN(C(C)=O)C1c1ccccc1 (stereo not drawn)	0	0	0	0	0	-	-
O=C(O)/C=C\C(=O)Nc1ccc(N2CCN(c3cccc(Cl)c3)CC2)cc1	16.8	0	0	0	0	0	0
O=C(NCc1ccccc1Cl)C(=O)NCC1OCCN1S(=O)(=O)c1ccc(F)cc1 (stereo not drawn)	15.6	0	0	0	0	0	0
CCOc1ccc(C(=O)Nc2ccc(NC(=O)c3ccccc3)cc2)cc1Br	25.4	0	0	0	0	0	0
Fc1cccc(CN2CCN(c3ncccn3)CC2)c1	41.3	0	0	0	0	0	112.8
CCn1c(=O)c(C(=O)CN2CCN(S(=O)(=O)c3ccc(C)cc3C)CC2)c(N)n(Cc2ccccc2)c1=O	16	0	0	0	0	0	0
CCNC(=O)C1(C)CCN(C(=O)c2cccc(OC(F)(F)F)c2)C1 (stereo not drawn)	0	-	0	0	0	-	-
C=CCc1ccccc1OCCn1ccnc1	15.2	0	0	0	0	0	0
SMILES	HTR2A ag	AHR activator	FXN GAA850 act	MC4R antagonist	MC4R ag barr	MOR ag counter	m5-HT2A ag conf
CCCC(=O)Nc1nc(-c2ccc3c(c2)OCCO3)cs1	16.5	0	0	0	0	0	0
Cc1cc(NC(=O)c2ccc(Cl)cc2)no1	0	0	0	0	0	-	-
NC(Cc1ccc(C(F)(F)F)cc1)c1csc(Nc2ccc(C(=O)NCCCO)cn2)n1 (stereo not drawn)	0	-	0	0	0	-	-
CCN1C(=O)[C@H]2[C@H]3CN=C(SCc4ccccc4)N3[C@@](C)(C(=O)OC)[C@H]2C1=O	0	-	0	0	0	-	-
CC(C)c1cc(NCC2CCCO2)n2c(nc3ccccc32)c1C#N (stereo not drawn)	17	0	0	0	0	0.8	25
O=C(Nc1ccc(Cl)cc1)c1cc(S(=O)(=O)Nc2ccccn2)ccc1Cl	0	0	0	0	0	-	-
CC(C)(C)n1nnnc1C(c1cc2ccccc2o1)N(CCC#N)Cc1ccccc1 (stereo not drawn)	42.0	-	-	-	-	0	0
O=C(O)/C=C\C(=O)Nc1ccc(N2CCN(c3ccc(Cl)c(Cl)c3)CC2)cc1	35.1	0	0	0	0	0	0

Screening data from PubChem BioAssay.
